In BindingDB's records for doi:10.1021/acsmedchemlett.6b00438 (Rhône-Poulenc Rorer, 2017) one finds IC50 data, which are given here for one compound.

Experiment [1] deals with T1, Phosphatidylinositol 4,5-bisphosphate 3-kinase catalytic subunit delta isoform (Homo sapiens, UniProt O00329).
T1 sequence (O00329 whole entry): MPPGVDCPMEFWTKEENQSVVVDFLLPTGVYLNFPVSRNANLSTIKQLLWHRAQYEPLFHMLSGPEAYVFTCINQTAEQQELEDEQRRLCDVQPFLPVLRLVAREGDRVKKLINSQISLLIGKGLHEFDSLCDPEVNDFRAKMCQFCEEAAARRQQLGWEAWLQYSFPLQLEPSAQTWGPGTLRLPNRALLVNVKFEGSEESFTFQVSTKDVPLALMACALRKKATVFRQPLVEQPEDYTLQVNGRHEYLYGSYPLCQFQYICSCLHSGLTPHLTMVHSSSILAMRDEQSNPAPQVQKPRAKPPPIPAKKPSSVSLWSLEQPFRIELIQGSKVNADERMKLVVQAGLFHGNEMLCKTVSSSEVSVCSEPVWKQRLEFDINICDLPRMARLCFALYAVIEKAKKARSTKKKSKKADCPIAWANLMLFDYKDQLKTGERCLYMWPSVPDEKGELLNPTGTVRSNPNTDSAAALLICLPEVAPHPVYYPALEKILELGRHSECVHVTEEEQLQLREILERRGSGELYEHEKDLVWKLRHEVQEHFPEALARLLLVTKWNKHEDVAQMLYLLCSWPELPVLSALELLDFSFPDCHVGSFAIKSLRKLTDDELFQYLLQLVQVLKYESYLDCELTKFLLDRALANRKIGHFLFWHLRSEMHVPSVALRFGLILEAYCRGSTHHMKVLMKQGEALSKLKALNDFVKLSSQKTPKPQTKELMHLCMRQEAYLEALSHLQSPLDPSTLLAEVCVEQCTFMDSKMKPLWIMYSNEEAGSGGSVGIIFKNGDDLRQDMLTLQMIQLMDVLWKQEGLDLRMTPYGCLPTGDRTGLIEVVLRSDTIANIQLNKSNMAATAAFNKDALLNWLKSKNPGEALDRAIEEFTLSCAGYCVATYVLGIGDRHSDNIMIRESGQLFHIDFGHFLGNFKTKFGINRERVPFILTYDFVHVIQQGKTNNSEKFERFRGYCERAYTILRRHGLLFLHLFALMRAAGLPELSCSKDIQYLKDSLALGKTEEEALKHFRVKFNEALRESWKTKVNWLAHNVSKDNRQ
The experiment in a line: Inhibition of PI3Kdelta in human THP1 cells assessed as reduction in MCSF-stimulated akt phosphorylation at Thr308 preincubated for 30 mins followed by MCSF stimulation for 3 mins by ELISA. A digest of the protocol:
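THP-1 cells exposed to compound for 30 min, then stimulated with MCSF at EC80 for 3 min; lysates assayed by ELISA for pAkt (Thr308).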
(ELISA stands for enzyme-linked immunosorbent assay.)

Experiment [2] has as its target Phosphatidylinositol 3-kinase regulatory subunit alpha/4,5-bisphosphate 3-kinase catalytic subunit delta isoform (Homo sapiens, UniProt P27986+O00329). The experiment in a line: Inhibition of full length recombinant human N-terminal His6-tagged PI3K p110delta/human p85alpha expressed in baculovirus infected sf21 cells using PIP2 as substrate preincubated for 30 mins followed by substrate addition by HTRF assay. For orientation: In TR-FRET formats the signal depends on donor and acceptor labels being close together.

Chain of Phosphatidylinositol 3-kinase regulatory subunit alpha/4,5-bisphosphate 3-kinase catalytic subunit delta isoform (P27986 whole entry, one chain of several, canonical isoform): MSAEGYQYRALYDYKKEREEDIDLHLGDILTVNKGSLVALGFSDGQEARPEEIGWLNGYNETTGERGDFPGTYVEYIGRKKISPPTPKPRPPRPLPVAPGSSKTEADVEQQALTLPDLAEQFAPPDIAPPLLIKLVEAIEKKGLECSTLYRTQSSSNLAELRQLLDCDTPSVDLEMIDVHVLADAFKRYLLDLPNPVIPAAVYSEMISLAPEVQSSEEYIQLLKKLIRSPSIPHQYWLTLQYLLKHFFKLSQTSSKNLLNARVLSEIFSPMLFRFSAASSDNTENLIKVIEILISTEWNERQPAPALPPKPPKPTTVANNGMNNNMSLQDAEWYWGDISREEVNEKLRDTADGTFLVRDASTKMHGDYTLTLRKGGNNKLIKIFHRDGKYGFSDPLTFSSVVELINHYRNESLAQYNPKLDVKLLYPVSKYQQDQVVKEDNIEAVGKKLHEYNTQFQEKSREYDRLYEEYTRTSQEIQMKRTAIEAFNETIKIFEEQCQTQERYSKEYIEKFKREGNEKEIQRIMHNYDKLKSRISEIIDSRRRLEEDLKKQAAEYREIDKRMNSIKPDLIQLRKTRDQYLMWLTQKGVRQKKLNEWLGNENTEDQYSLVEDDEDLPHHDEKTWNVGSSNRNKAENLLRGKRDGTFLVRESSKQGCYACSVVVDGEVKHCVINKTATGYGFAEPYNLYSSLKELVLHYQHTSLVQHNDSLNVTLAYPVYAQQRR

Consider `N#Cc1c(N)ncnc1NC(CC(F)(F)F)c1nn2cccc2c(=O)n1-c1ccccc1` (configuration not stated), for which the IC50 in experiment [1] was determined as 51 nM; in experiment [2] it was 17 nM.

For orientation: IC50 means the concentration needed to halve the response being measured.
